Series [1] concerns the target Tyrosine-protein kinase BTK (Homo sapiens) (UniProt Q06187). Kind of series: Binding affinity to wild-type human full length BTK (M1 to S659 residues) expressed in mammalian expression system assessed as residual binding level at 10000 nM by Kinomescan method relative to control. An outline of the steps: (§1)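 KINOMEScan competition binding panel run at 10,000 nM compound, with results expressed as percent of control binding. S(10) is the fraction of non-mutant kinases below 10% of control, out of 395 tested.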

A short description of series [2]: Oral bioavailability in rat at 23.6 mg/kg. Type of series: ADME, organism-based. The conditions noted are these: in vivo. In a few lines:
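Rat pharmacokinetics: single IV injection at 5 mg/kg or oral dosing at 20 mg/kg (23.6 mg/kg oral for one compound). Plasma parameters t1/2, CL, Vss, AUC(0-inf), Cmax, Tmax and oral bioavailability F were derived from the concentration–time profiles.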

Series [3] concerns the target STE20-like serine/threonine-protein kinase (Homo sapiens) (UniProt Q9H2G2). The experiment in a line: Binding affinity to wild-type human partial length SLK (S14 to A307 residues) expressed in bacterial expression system assessed as residual binding level at 10000 nM by Kinomescan method relative to control. An outline of the steps:
as §1

In series [4] the target is Serine/threonine-protein kinase 10 (Homo sapiens) (UniProt O94804). The experiment in a line: Binding affinity to wild-type human partial length LOK (E16 to V314 residues) expressed in bacterial expression system assessed as residual binding level at 10000 nM by Kinomescan method relative to control. An outline of the steps: as §1
Series [5] has as its target Tyrosine-protein kinase Blk (Homo sapiens) (UniProt P51451). Kind of series: Binding affinity to wild-type human partial length BLK (G211 to L503 residues) expressed in bacterial expression system assessed as residual binding level at 10000 nM by Kinomescan method relative to control. In a few lines:
as §1

Series [6] deals with T1, Tyrosine-protein kinase Tec (Homo sapiens) (UniProt P42680).
T1 sequence (whole entry): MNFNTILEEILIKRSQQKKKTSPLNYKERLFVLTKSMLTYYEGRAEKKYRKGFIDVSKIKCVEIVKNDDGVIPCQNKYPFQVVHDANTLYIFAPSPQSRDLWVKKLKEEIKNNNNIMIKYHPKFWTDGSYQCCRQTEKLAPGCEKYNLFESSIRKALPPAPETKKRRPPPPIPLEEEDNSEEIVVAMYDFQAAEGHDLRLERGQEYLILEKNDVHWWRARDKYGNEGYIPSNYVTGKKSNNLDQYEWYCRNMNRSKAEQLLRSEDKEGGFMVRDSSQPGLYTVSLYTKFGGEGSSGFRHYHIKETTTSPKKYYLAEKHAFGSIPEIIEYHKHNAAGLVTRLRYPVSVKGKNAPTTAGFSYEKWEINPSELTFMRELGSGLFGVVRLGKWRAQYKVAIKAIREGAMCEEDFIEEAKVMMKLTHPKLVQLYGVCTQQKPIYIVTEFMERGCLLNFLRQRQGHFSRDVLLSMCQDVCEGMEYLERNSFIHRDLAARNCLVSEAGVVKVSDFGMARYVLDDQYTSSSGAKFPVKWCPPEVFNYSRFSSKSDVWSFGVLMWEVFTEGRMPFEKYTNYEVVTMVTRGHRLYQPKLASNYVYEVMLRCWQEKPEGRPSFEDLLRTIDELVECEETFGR
Kind of series: Binding affinity to wild-type human partial length TEC (L341 to D620 residues) expressed in bacterial expression system assessed as residual binding level at 10000 nM by Kinomescan method relative to control. An outline of the steps: as §1

In series [7] the target is T2, Tyrosine-protein kinase TXK (Homo sapiens) (UniProt P42681).
T2 sequence (whole entry): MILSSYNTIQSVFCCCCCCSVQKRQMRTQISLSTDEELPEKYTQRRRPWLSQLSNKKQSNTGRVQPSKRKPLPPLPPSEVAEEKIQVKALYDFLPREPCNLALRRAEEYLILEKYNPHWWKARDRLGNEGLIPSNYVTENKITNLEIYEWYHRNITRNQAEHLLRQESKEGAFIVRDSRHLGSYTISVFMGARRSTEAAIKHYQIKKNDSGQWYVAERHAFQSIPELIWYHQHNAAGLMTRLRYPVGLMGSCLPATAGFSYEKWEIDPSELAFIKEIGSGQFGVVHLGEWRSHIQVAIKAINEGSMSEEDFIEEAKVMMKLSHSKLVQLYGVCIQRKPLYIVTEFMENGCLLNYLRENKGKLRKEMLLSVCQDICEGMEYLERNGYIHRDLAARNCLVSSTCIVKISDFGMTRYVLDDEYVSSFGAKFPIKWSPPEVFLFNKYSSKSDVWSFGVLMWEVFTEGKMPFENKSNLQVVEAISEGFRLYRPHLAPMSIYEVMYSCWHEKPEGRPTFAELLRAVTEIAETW
The experiment in a line: Binding affinity to wild-type human partial length TXK (L238 to W527 residues) expressed in bacterial expression system assessed as residual binding level at 10000 nM by Kinomescan method relative to control. An outline of the steps:
as §1

A further series has as its system NCI-H1975. The conditions noted are these: Homo sapiens, at 312.5 to 20000 nM.
Series [8] is described as follows: Toxicity in nude BALB/c mouse xenografted with human NCI-H1975 cells assessed as induction of body weight loss at 50 mg/kg, po QD for 15 days relative to control. The conditions noted are these: in vivo, 360 h. Type of series: organism-based. In a few lines: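 H1975 cells were grown in RPMI1640 with 10% heat-inactivated FBS at 37 °C, 5% CO2, and passaged by trypsin-EDTA. 5x10^6 cells in 0.1 ml PBS were injected subcutaneously at the right flank of BALB/c nude mice. Oral QD dosing for 15 days began at a mean tumor size of 147 mm³, n = 5 per group.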

Series [9] can be described thus: Toxicity in athymic NU-Fox1nu nude mouse xenografted with human HCC827 cells assessed as induction of adverse effects at 20 to 50 mg/kg, po dosed via gavage for 5 days/week for 2 consecutive weeks. Type of series: organism-based. The conditions noted are these: in vivo, 120 h. In a few lines: (§2)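 Male athymic NU-Fox1nu nude mice, 6–8 weeks old, were inoculated subcutaneously at the left flank with 5x10^6 HCC827 (exon 19 Del E746_A750) cells. Oral gavage began at a mean tumor size of about 500 mm³, in 1% methylcellulose/0.5% Tween 80/98.5% water, once daily on days 1-5 and 8-12. Tumor volume (V = 0.5 a × b², caliper) and body weight were tracked.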
For orientation: In xenograft studies the graft and the host belong to different species.

In the next series the test system is HCC827. The experiment in a line: Antitumor activity against human HCC827 cells xenografted in athymic NU-Fox1nu nude mouse assessed as inhibition of tumor growth at 20 to 50 mg/kg, po dosed via gavage for 5 days/week for 2 consecutive weeks. Type of series: functional, organism-based. In a few lines: as §2

As usually defined, the bioavailability is the share of a dose that reaches the circulation, judged against a reference dose that is usually intravenous. Read a low bioavailability as little systemic uptake.

Activity calls are given as the source filed them. The calls are words filed in the database; no cut-off is given here.

Chain of Serine/threonine-protein kinase 10 (Homo sapiens) (O94804 whole entry, looked up, the tested form may be a part): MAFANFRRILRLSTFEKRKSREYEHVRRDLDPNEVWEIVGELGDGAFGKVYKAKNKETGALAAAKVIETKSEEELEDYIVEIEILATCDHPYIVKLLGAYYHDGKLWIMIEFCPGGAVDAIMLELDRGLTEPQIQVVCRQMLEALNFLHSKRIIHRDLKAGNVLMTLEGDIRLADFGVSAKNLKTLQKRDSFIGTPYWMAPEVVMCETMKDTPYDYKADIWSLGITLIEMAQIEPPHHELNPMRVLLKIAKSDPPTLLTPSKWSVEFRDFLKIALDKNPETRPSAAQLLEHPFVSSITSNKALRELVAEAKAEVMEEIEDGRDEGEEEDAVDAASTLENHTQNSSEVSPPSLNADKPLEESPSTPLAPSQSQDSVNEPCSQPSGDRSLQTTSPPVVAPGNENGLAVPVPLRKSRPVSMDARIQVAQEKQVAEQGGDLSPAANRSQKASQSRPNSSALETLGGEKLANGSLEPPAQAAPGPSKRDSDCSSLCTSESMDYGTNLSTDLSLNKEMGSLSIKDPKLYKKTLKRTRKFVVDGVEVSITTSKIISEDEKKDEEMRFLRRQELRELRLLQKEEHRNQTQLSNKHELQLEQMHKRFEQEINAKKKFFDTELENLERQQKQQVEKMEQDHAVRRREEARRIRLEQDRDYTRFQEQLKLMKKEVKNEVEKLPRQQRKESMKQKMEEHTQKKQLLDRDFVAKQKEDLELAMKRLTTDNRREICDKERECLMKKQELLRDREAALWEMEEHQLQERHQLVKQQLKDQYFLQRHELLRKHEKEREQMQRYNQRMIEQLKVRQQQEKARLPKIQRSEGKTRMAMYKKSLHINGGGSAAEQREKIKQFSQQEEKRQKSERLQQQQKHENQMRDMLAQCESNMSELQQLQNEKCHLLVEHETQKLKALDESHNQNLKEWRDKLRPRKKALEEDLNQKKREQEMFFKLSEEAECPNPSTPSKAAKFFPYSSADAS
Chain of Tyrosine-protein kinase BTK (Homo sapiens) (Q06187 whole entry, the tested form may be a part): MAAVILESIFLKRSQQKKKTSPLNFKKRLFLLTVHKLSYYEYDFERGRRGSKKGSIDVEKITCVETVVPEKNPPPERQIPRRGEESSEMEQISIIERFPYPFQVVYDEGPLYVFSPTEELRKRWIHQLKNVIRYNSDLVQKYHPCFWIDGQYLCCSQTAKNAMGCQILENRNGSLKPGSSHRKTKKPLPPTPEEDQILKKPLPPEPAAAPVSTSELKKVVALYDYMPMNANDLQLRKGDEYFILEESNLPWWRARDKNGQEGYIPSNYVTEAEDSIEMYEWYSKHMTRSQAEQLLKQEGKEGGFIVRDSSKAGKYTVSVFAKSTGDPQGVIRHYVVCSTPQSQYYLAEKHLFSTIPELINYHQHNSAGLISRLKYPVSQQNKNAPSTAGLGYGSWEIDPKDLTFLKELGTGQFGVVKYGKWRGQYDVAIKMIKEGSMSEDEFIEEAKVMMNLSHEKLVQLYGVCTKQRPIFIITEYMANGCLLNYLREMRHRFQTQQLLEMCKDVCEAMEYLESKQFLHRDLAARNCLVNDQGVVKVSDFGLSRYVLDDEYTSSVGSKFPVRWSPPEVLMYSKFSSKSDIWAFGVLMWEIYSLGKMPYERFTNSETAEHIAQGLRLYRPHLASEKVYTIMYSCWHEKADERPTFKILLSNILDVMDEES
Chain of Tyrosine-protein kinase Blk (Homo sapiens) (P51451 2-505 limits assumed): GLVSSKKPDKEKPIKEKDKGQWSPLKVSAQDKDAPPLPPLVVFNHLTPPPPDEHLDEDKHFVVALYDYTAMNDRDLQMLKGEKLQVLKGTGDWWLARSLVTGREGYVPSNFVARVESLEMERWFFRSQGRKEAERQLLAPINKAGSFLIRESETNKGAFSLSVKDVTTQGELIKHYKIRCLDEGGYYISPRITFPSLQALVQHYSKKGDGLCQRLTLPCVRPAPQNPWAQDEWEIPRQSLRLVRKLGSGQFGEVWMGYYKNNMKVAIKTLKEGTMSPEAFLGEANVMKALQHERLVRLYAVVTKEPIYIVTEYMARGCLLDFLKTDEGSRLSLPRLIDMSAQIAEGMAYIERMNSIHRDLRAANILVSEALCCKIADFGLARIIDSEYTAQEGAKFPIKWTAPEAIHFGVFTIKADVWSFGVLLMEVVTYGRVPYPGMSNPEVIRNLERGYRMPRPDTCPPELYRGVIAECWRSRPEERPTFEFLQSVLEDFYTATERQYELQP
Chain of STE20-like serine/threonine-protein kinase (Homo sapiens) (Q9H2G2 whole entry, looked up, the tested form may be a part): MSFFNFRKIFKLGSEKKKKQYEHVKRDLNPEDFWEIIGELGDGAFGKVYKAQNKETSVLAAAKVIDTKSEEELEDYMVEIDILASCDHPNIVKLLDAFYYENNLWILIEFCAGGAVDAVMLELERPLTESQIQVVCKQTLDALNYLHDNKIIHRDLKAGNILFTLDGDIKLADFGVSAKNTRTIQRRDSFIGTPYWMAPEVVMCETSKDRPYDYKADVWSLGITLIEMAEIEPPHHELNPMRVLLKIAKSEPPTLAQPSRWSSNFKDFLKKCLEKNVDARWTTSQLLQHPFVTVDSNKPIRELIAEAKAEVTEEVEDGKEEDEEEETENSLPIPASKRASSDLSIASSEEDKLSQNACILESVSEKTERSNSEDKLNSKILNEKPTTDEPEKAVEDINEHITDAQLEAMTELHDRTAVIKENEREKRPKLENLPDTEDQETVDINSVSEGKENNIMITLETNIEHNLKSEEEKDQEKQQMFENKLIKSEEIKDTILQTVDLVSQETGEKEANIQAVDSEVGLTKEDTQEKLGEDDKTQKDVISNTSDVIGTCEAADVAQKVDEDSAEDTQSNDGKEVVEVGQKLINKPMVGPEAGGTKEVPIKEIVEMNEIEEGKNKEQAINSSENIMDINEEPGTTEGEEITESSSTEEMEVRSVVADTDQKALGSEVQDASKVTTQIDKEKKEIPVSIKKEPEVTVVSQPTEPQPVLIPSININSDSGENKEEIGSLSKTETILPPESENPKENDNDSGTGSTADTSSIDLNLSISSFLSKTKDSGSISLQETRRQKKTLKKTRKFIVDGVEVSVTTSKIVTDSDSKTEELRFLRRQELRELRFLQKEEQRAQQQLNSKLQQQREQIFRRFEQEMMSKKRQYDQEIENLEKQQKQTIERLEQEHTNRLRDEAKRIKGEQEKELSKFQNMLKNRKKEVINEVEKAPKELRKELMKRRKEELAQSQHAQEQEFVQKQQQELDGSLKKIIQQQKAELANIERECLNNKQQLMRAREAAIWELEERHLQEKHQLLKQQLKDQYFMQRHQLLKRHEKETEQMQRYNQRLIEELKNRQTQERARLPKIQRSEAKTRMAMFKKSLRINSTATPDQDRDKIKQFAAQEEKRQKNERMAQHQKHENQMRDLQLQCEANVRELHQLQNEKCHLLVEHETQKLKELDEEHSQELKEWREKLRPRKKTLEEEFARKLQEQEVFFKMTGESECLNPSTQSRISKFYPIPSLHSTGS

For `CN(C)C/C=C/C(=O)Nc1cccc(-c2c(-c3ccccc3)oc3ncnc(N[C@H](CO)c4ccccc4)c23)c1`, the Activity is 3% in series [1]; less than 10% in series [3]; less than 10% in series [4]; 0.25% in series [5]; 5.6% in [6]; less than 10% in [7]. Also, the Activity entry in [8] and in series [9] was “Non-Toxic” in each case. For the same compound, the bioavailability in series [2] was found to be 41.5%. Also, the inhibition entry in the series on NCI-H1975 was “Dose-dependent effect”. Also, the TGI result in the series on HCC827 was “Active”.

(Values after ChEMBL document CHEMBL4414600, “Discovery of a Furanopyrimidine-Based Epidermal Growth Factor Receptor Inhibitor (DBPR112) as a Clinical Candidate for the Treatment of Non-Small Cell Lung Cancer” (J Med Chem, 2019).)
